Test results reported in ChEMBL document CHEMBL3272012, “5-(Tetradecyloxy)-2-furancarboxylic acid and related hypolipidemic fatty acid-like alkyloxyarylcarboxylic acids” (J Med Chem, 1977).
One block for each compound: values may come before it.

How the values were obtained:
Rattus norvegicus [1] = assay: Hypolipidemic activity in Wistar rat assessed as reduction in plasma triglyceride level at 149 umol/kg/day administered through diet for 10 days; type: functional; conditions: 240 h, read-out: INH
In short: (§1)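 Young male Wistar rats, 170-190 g initial weight, six per group, fed drug mixed thoroughly into Purina Lab Chow ad libitum for the stated days; daily dose calculated from food consumption and body weight. Bled by cardiac puncture at end; plasma cholesterol and triglycerides by automated procedures, expressed as percent reduction versus simultaneous untreated controls; Student's t test.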

Rattus norvegicus [2] = assay: Hypolipidemic activity in Wistar rat assessed as reduction in plasma triglyceride level at 511 umol/kg/day administered through diet for 10 days; type: functional; conditions: 240 h
Rattus norvegicus [3] = assay: Hypolipidemic activity in Wistar rat assessed as reduction in plasma cholesterol level at 511 umol/kg/day administered through diet for 10 days; type: functional; conditions: 240 h
In short: (§2)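 Young male Wistar rats, 170-190 g initial weight, groups of six, given compound mixed thoroughly into Purina Lab Chow ad libitum for 4 or 10 days as stated. Daily dose calculated from food consumption and body weight. Bled by cardiac puncture at end of treatment; plasma cholesterol measured by automated procedure. Expressed as percent reduction versus simultaneous untreated control group; Student's t test.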

Rattus norvegicus [4] = assay: Increase in cholesterol level in Wistar rat liver at 511 umol/kg/day administered through diet for 10 days; type: ADME, organism-based; conditions: in vivo, po, 240 h
Rattus norvegicus [5] = assay: Hypolipidemic activity in Wistar rat assessed as reduction in plasma triglyceride level at 275 umol/kg/day administered through diet for 10 days; type: functional; conditions: 240 h; in short: as §1
Rattus norvegicus [6] = assay: Increase in liver weight in Wistar rat at 275 umol/kg/day administered through diet for 10 days; type: ADME, organism-based; conditions: in vivo, po, 240 h
Rattus norvegicus [7] = assay: Hypolipidemic activity in Wistar rat assessed as reduction in plasma cholesterol level at 275 umol/kg/day administered through diet for 10 days; type: functional; conditions: 240 h
In short: (§3)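 Young male Wistar rats, 170-190 g at start, in groups of six, given compound mixed into Purina Lab Chow ad libitum for 4 or 10 days as stated. Daily dose was calculated from food consumption and body weight. Plasma was taken by cardiac puncture at the end and cholesterol measured by automated procedure. Results are % reduction versus a concurrent untreated control group, with Student's t test.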

Rattus norvegicus [8] = assay: Increase in cholesterol level in Wistar rat liver at 149 umol/kg/day administered through diet for 10 days; type: ADME, organism-based; conditions: in vivo, po, 240 h
Rattus norvegicus [9] = assay: Hypolipidemic activity in Wistar rat assessed as reduction in plasma triglyceride level at 407 umol/kg/day administered through diet for 4 days; type: functional; conditions: 96 h
Rattus norvegicus [10] = assay: Increase in cholesterol level in Wistar rat liver at 275 umol/kg/day administered through diet for 10 days; type: ADME, organism-based; conditions: in vivo, po, 240 h
Rattus norvegicus [11] = assay: Increase in liver weight in Wistar rat at 407 umol/kg/day administered through diet for 4 days; type: ADME, organism-based; conditions: in vivo, po, 96 h
Rattus norvegicus [12] = assay: Increase in liver weight in Wistar rat at 149 umol/kg/day administered through diet for 10 days; type: ADME, organism-based; conditions: in vivo, po, 240 h
Rattus norvegicus [13] = assay: Hypolipidemic activity in Wistar rat assessed as reduction in plasma cholesterol level at 407 umol/kg/day administered through diet for 4 days; type: functional; conditions: 96 h; in short: as §3
Rattus norvegicus [14] = assay: Hypolipidemic activity in Wistar rat assessed as reduction in plasma cholesterol level at 149 umol/kg/day administered through diet for 10 days; type: functional; conditions: 240 h; in short: as §3
Rattus norvegicus [15] = assay: Increase in cholesterol level in Wistar rat liver at 407 umol/kg/day administered through diet for 4 days; type: ADME, organism-based; conditions: in vivo, po, 96 h
Rattus norvegicus [16] = assay: Increase in liver weight in Wistar rat at 511 umol/kg/day administered through diet for 10 days; type: ADME, organism-based; conditions: in vivo, po, 240 h
Rattus norvegicus [17] = assay: Hypolipidemic activity in Wistar rat assessed as reduction in plasma triglyceride level at 461 umol/kg/day administered through diet for 4 days; type: functional; conditions: 96 h
Rattus norvegicus [18] = assay: Increase in cholesterol level in Wistar rat liver at 439 umol/kg/day administered through diet for 10 days; type: ADME, organism-based; conditions: in vivo, po, 240 h
Rattus norvegicus [19] = assay: Hypolipidemic activity in Wistar rat assessed as reduction in plasma cholesterol level at 461 umol/kg/day administered through diet for 4 days; type: functional; conditions: 96 h; in short: as §2
Rattus norvegicus [20] = assay: Hypolipidemic activity in Wistar rat assessed as reduction in plasma cholesterol level at 439 umol/kg/day administered through diet for 10 days; type: functional; conditions: 240 h; in short: as §2
Rattus norvegicus [21] = assay: Increase in liver weight in Wistar rat at 461 umol/kg/day administered through diet for 4 days; type: ADME, organism-based; conditions: in vivo, po, 96 h
Rattus norvegicus [22] = assay: Increase in liver weight in Wistar rat at 392 umol/kg/day administered through diet for 10 days; type: ADME, organism-based; conditions: in vivo, po, 240 h
Rattus norvegicus [23] = assay: Increase in liver weight in Wistar rat at 439 umol/kg/day administered through diet for 10 days; type: ADME, organism-based; conditions: in vivo, po, 240 h
In short: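 Male Wistar rats (170-190 g initial), groups of six, dosed via diet ad libitum for 4 or 10 days, daily dose from food consumption. Liver wet weight measured, expressed as g/100 g final body weight, compared with untreated controls run simultaneously.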

Rattus norvegicus [24] = assay: Increase in cholesterol level in Wistar rat liver at 461 umol/kg/day administered through diet for 4 days; type: ADME, organism-based; conditions: in vivo, po, 96 h
Rattus norvegicus [25] = assay: Hypolipidemic activity in Wistar rat assessed as reduction in plasma cholesterol level at 392 umol/kg/day administered through diet for 10 days; type: functional; conditions: 240 h; in short: as §3
Rattus norvegicus [26] = assay: Increase in cholesterol level in Wistar rat liver at 392 umol/kg/day administered through diet for 10 days; type: ADME, organism-based; conditions: in vivo, po, 240 h
Rattus norvegicus [27] = assay: Hypolipidemic activity in Wistar rat assessed as reduction in plasma triglyceride level at 439 umol/kg/day administered through diet for 10 days; type: functional; conditions: 240 h
In short: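 Young male Wistar rats (initial weight 170-190 g), groups of six, fed compound mixed into Purina Lab Chow ad libitum for 4 or 10 days; daily dose calculated from food consumption and body weight. Bled by cardiac puncture; plasma cholesterol and triglycerides by automated procedures; percent reduction versus simultaneous untreated controls, Student's t test.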

Rattus norvegicus [28] = assay: Hypolipidemic activity in Wistar rat assessed as reduction in plasma triglyceride level at 392 umol/kg/day administered through diet for 10 days; type: functional; conditions: 240 h
In short: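 Young male Wistar rats (170-190 g initial weight), groups of six, fed test compound mixed into Purina Lab Chow ad libitum; daily dose calculated from food consumption and body weight. Bled by cardiac puncture at end of treatment; plasma triglycerides measured by automated procedure. Results given as percent reduction versus a simultaneous untreated control group, with significance by Student's t test.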

Rattus norvegicus [29] = assay: Hypolipidemic activity in Wistar rat assessed as reduction in plasma triglyceride level at 489 umol/kg/day administered through diet for 10 days; type: functional; conditions: 240 h
Rattus norvegicus [30] = assay: Increase in cholesterol level in Wistar rat liver at 489 umol/kg/day administered through diet for 10 days; type: ADME, organism-based; conditions: in vivo, po, 240 h
Rattus norvegicus [31] = assay: Increase in liver weight in Wistar rat at 489 umol/kg/day administered through diet for 10 days; type: ADME, organism-based; conditions: in vivo, po, 240 h
Rattus norvegicus [32] = assay: Hypolipidemic activity in Wistar rat assessed as reduction in plasma cholesterol level at 489 umol/kg/day administered through diet for 10 days; type: functional; conditions: 240 h; in short: as §2
Rattus norvegicus [33] = assay: Increase in cholesterol level in Wistar rat liver at 444 umol/kg/day administered through diet for 10 days; type: ADME, organism-based; conditions: in vivo, po, 240 h
Rattus norvegicus [34] = assay: Increase in liver weight in Wistar rat at 444 umol/kg/day administered through diet for 10 days; type: ADME, organism-based; conditions: in vivo, po, 240 h
Rattus norvegicus [35] = assay: Hypolipidemic activity in Wistar rat assessed as reduction in plasma triglyceride level at 444 umol/kg/day administered through diet for 10 days; type: functional; conditions: 240 h
Rattus norvegicus [36] = assay: Hypolipidemic activity in Wistar rat assessed as reduction in plasma cholesterol level at 444 umol/kg/day administered through diet for 10 days; type: functional; conditions: 240 h; in short: as §2

Activity (Rattus norvegicus [4]): 2% | Activity (Rattus norvegicus [6]): 20% | Activity (Rattus norvegicus [8]): 7% | Activity (Rattus norvegicus [10]): 4% | Activity (Rattus norvegicus [11]): 14% | Activity (Rattus norvegicus [12]): 7% | Activity (Rattus norvegicus [15]): 1% | Activity (Rattus norvegicus [16]): 19%
Structure (SMILES): CCCCCCCCCCCCCCOc1ccc(C(=O)O)cc1
inhibition in vivo at 149 µmol/kg (Rattus norvegicus [1]): 49% | inhibition in vivo at 511 µmol/kg (Rattus norvegicus [2]): 36% | inhibition in vivo at 511 µmol/kg (Rattus norvegicus [3]): 24% | inhibition in vivo at 275 µmol/kg (Rattus norvegicus [5]): 46% | inhibition in vivo at 275 µmol/kg (Rattus norvegicus [7]): 33% | inhibition in vivo at 407 µmol/kg (Rattus norvegicus [9]): 39% | inhibition in vivo at 407 µmol/kg (Rattus norvegicus [13]): 31% | inhibition in vivo at 149 µmol/kg (Rattus norvegicus [14]): 16%

Activity (Rattus norvegicus [18]): 3% | Activity (Rattus norvegicus [21]): 16% | Activity (Rattus norvegicus [22]): 2% | Activity (Rattus norvegicus [23]): 10% | Activity (Rattus norvegicus [24]): 20% | Activity (Rattus norvegicus [26]): 0%
Structure (SMILES): CCCCCCCCCCCCCCOc1ccc(C(=O)OCC)cc1
inhibition in vivo at 461 µmol/kg (Rattus norvegicus [17]): 42% | inhibition in vivo at 461 µmol/kg (Rattus norvegicus [19]): 23% | inhibition in vivo at 439 µmol/kg (Rattus norvegicus [20]): 24% | inhibition in vivo at 392 µmol/kg (Rattus norvegicus [25]): 33% | inhibition in vivo at 439 µmol/kg (Rattus norvegicus [27]): 54% | inhibition in vivo at 392 µmol/kg (Rattus norvegicus [28]): 61%

Activity (Rattus norvegicus [30]): 43% | Activity (Rattus norvegicus [31]): 19%
Structure (SMILES): CCCCCCCCCCOc1ccc(C(=O)OC)cc1
inhibition in vivo at 489 µmol/kg (Rattus norvegicus [29]): 94% | inhibition in vivo at 489 µmol/kg (Rattus norvegicus [32]): 36%

Activity (Rattus norvegicus [33]): 41% | Activity (Rattus norvegicus [34]): 23%
Structure (SMILES): CCCCCCCCCCCOc1ccc(C(=O)OC)cc1
inhibition in vivo at 444 µmol/kg (Rattus norvegicus [35]): 88% | inhibition in vivo at 444 µmol/kg (Rattus norvegicus [36]): 45%
